Measurements from different studies.
Compare with care: the assays were run in different laboratories.
DYRK2: Dual specificity tyrosine-phosphorylation-regulated kinase 2 (DYRK2, Homo sapiens, UniProt Q92630)
ADAM17: Disintegrin and metalloproteinase domain-containing protein 17 (ADAM17, Homo sapiens, UniProt P78536)

C#Cc1n[nH]c2c(-c3cn([C@@H](C)c4ccccc4)c(=O)[nH]c3=O)cc(F)cc12  inhibition (DYRK2; enzyme activity, inhibitor; 0.1 µM): 7.9%
Cn1cc(-c2cccc(N3CCc4c(sc5c4CC(C)(C)C5)C3=O)c2CO)cc(Nc2ccncn2)c1=O  inhibition (Phosphatidylinositol 4,5-bisphosphate 3-kinase catalytic subunit alpha isoform (PIK3CA, Homo sapiens, UniProt P42336); enzyme activity, inhibitor; 1 µM): 14%
CN(C)C(=O)COC(=O)Cc1ccc(OC(=O)c2ccc(NC(=N)N)cc2)cc1  inhibition (ADAM17; enzyme activity, inhibitor; 10 µM): 6%
C[C@H](C(=O)N[C@H]1COc2ccccc2[C@@H]1S(C)(=O)=O)c1ccc(F)cc1  inhibition (Gamma-aminobutyric acid type B receptor subunit 1 (GABBR1, Homo sapiens, UniProt Q9UBS5); cell-free assay; 10 µM): 4%
CCN(CC)CCCC[C@H](NC(=O)[C@H](CC(C)C)NC(=O)[C@H](C)NC(=O)[C@H](Cc1ccccc1)NC(=O)c1ccc(C(C)(C)C)cc1)C(=O)N[C@@H](CO)C(=O)OC  inhibition (Vasopressin V1a receptor (AVPR1A, Homo sapiens, UniProt P37288); ligand displacement, radioligand; 10 µM): 85%
c1ccc(C(NCCNC(c2ccccc2)c2ccccc2)c2ccccc2)cc1  inhibition (Vasopressin V1b receptor (AVPR1B, Homo sapiens, UniProt P47901); cell-free assay; 10 µM): 0%
CN(CCN1CCC(OC(=O)Nc2ccccc2-c2ccccc2)CC1)C(=O)c1ccc(CN2CCC(C(N)=O)CC2)cc1  inhibition (4-aminobutyrate aminotransferase, mitochondrial (Rattus norvegicus, UniProt P50554); enzyme activity, inhibitor; 1 µM): -12%
CC(C)C[C@H](CC(=O)NO)C(=O)N[C@H](C(=O)N[C@@H](C)C(=O)NCCN)C(C)(C)C  inhibition (ADAM17; enzyme activity, inhibitor; 0.1 µM): 0%
COc1cc(Nc2ncc(F)c(Nc3ccc4c(n3)NC(=O)C(C)(C)O4)n2)cc(OC)c1OC  inhibition (Mitogen-activated protein kinase kinase kinase 12 (MAP3K12, Homo sapiens, UniProt Q12852); binding, competition with immobilised ligand; 10 µM): 32%
C#Cc1n[nH]c2c(-c3cn([C@@H](C)c4ccccn4)c(=O)[nH]c3=O)cc(F)cc12  inhibition (DYRK2; enzyme activity, inhibitor; 0.1 µM): -0.2%
COc1c2c(cc3c1OCO3)CC[N+](C)=C2.[Cl-]  inhibition (Glycogen synthase kinase-3 beta (GSK3B, Homo sapiens, UniProt P49841); enzyme activity, inhibitor, ADP detection; 100 µM): 9.2%
O=C(Nc1cccnn1)N1CCN([C@@H]2CCOc3cc(C(F)(F)F)ccc32)CC1  inhibition (Motilin receptor (MLNR, Homo sapiens, UniProt O43193); cell-free assay; 20 µM): -3%
